Bioassay records (PubChem BioAssay)
FXN GAA850 act: FXN promoter activators, primary screen, cell-based, luciferase luminescence, HEK293 lucGAA850; HEK293 lucGAA850 FXN promoter luciferase reporter, 24 h; percent of 10 µM SAHA response; hit rate 0.56% among 360,000; activation, % at 6 µM;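 active means activation above the average of all compounds screened plus 3 SD, cutoff fixed separately per campaign, cut at about 7.5% in these data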;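 further: 0% = DMSO wells and 100% = 10 µM SAHA wells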
AHR activator: AHR activators, primary screen, cell-based, luminescence, luciferase reporter, human. hit rate 2.5% among 320,000. AHR-responsive luciferase reporter cells. activation, % at 5 µM. Aryl hydrocarbon receptor (Homo sapiens), P35869; in the data active means activation above about 47%;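 further: 0% = vehicle wells and 100% = reference agonist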
Target sequence (P35869 whole entry, looked up): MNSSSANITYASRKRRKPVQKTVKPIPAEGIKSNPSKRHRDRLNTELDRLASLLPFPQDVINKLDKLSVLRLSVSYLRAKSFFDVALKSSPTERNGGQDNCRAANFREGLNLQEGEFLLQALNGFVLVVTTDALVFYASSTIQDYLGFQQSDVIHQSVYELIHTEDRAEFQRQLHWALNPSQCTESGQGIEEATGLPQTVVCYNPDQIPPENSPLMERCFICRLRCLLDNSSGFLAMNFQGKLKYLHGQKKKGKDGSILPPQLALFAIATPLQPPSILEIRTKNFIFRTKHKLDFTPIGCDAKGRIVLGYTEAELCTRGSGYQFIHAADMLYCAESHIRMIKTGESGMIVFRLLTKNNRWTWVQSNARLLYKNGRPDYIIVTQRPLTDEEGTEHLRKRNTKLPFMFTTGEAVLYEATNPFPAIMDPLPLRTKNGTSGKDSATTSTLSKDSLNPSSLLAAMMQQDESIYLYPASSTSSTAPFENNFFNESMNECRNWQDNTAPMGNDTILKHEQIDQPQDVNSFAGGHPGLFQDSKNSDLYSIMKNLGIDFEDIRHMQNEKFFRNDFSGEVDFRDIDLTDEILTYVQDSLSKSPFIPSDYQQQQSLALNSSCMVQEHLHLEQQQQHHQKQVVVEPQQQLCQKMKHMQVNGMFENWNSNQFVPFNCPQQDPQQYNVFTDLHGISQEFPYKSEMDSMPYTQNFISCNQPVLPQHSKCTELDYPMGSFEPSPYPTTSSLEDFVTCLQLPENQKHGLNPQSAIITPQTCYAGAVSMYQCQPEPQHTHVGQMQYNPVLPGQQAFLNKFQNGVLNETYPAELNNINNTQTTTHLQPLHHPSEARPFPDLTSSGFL
SR-BI DiI inh: inhibitors of SR-BI mediated HDL lipid uptake, primary screen, ldlA[mSR-BI] cells, fluorescence, single point. Scavenger receptor class B member 1 (Mus musculus), Q61009. ldlA[mSR-BI] CHO cells, DiI-HDL uptake fluorescence, 3 h. inhibition, % at 12.5 µM. hit rate 0.96% among 320,000. AID 488896, 2010;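 active means mean replicate inhibition of at least 70% and a set share of replicates each scoring 70 or more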;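 further: 0% = median of neutral control wells and 100% = median of positive control wells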
ABCB6 inh MLPCN: ABCB6 transporter inhibitors, primary screen, K562-ABCB6 cells, flow cytometry, MLPCN library | ATP-binding cassette sub-family B member 6 (Homo sapiens), Q9NP58 | K562-ABCB6 porphyrin accumulation, 1 h; hits give low values | fluorescence ratio to DMSO, % at 10 µM | hit rate 0.19% among 360,000 | AID 602162, 2011;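 active means fluorescence ratio to DMSO below 75%, the collection mean minus 3 SD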;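 further: signal is porphyrin accumulated inside mitochondria; 100% equals median channel fluorescence of DMSO control wells; lower ratio means ABCB6 inhibition with less porphyrin fluorescence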
SR-BI uptake up: activators of SR-BI mediated DiI-HDL uptake, primary screen, ldlA[mSR-BI] CHO cells, DiI fluorescence; 3 h; 100 = double the neutral-control signal; hit rate 0.096% among 320,000; activation, % at 12.5 µM; AID 504775, 2011;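 active means mean replicate activation of at least 60% and every replicate at or above 60%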;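 further: 0% = median plate neutral-control signal and 100% = twice that signal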
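Material – SR-BI-overexpressing, LDLR-lacking CHO cells · Medium – BSA-supplemented, HEPES-buffered Ham's F12, pH 7.4 · Doses – single concentration · Times – compound with DiI-HDL co-incubation, 3 h at 37 °C · Measured by – bottom-read fluorescence, 550/595 nm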
HIF activator: HIF pathway transcriptional activators, primary screen, cell-based, U2OS HRE-luciferase, luminescence; hit rate 0.32% among 300,000; U2OS HRE-luciferase reporter; normalized: DMSO 0%, desferrioxamine 100%; activation, % at 7.5 µM (by protocol);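 active means mean activation of at least 10% of the iron chelator positive control signal, with at least half of replicates also reaching 10%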
* marks the source's active call; other numbers are inactive results; nt = no result shown. In the library only some 3.9% were active in any assay of this set; here they are far more common.

SMILES | FXN GAA850 act | AHR activator | SR-BI DiI inh | ABCB6 inh MLPCN | SR-BI uptake up | HIF activator
COc1ccc(-c2cc(C(=O)N3CCCCCC3)c3ccccc3n2)cc1 | 1 | nt | 75* | 99 | -75 | nt
Cc1nc(SC(C(=O)c2ccccc2)c2ccccc2)nc2ccccc12 (configuration not stated) | 4 | -1 | -8 | 96 | 8 | 0
c1ccc2c(c1)oc1c(Nc3ccc4c(c3)OCO4)ncnc12 | 7 | 42 | -10 | 104 | 10 | 2
CCOc1cc(C=O)ccc1OCCCN1C(=O)NC(C)(C)C1=O | -1 | -1 | -15 | 96 | 15 | 0
CC(=O)c1ccc(NC(=O)CN2C(=O)NC(C)(c3ccc4c(c3)OCCO4)C2=O)cc1 (configuration not stated) | -2 | 2 | 1 | 101 | -1 | nt
Cn1c(/C=C/c2ccc(Cl)cc2)nc2ccccc2c1=O | 7 | 49* | -14 | 96 | 14 | -11
O=C(N/C(=C/c1ccc(Br)cc1)c1nc2ccccc2[nH]1)c1ccco1 | 1 | 67* | 22 | 93 | -22 | 1
Cc1nn2c(-c3ccncc3)ccnc2c1Br | 2 | -1 | -4 | 104 | 4 | 0
COc1ccc(NC(=S)Nc2ccc(N)c([N+](=O)[O-])c2)cc1 | 1 | 62* | 34 | 96 | -34 | 4
CCOC(=O)c1ccc(Oc2nc(OC)nc(N(C)C)n2)cc1 | -1 | 1 | 29 | 95 | -29 | 0
Cc1ccc(S(=O)(=O)N2CCOCC2)cc1C(=O)NC1CCCC(C)C1C (configuration not stated) | 2 | 1 | -11 | 96 | 11 | 0
CC(C)n1c(NCc2nc3ccccc3n2C)nc2ccccc21 | -3 | 15 | -5 | 95 | 5 | 0
CCOC(=O)C1=C(N)Oc2ccc3ccccc3c2C1c1cccc(O)c1 (configuration not stated) | -2 | 50* | 12 | 98 | -12 | 1
COc1cc(NC(=O)c2ccccc2)cc(OC)c1 | 3 | 46 | 0 | 94 | nt | 5
Cc1ccc(-c2cc(=O)c3ccccc3[nH]2)cc1 | -1 | 50* | 10 | 97 | -10 | 5
COc1cccc(CNC(=O)CCl)c1 | 0 | -1 | 6 | 97 | -6 | -1
O=C(NC(=S)Nc1ccccn1)c1cccc([N+](=O)[O-])c1 | 1 | 11 | 5 | 103 | -5 | 709*
S=c1[nH]nc(-c2cc(-c3ccccc3)n[nH]2)n1/N=C/c1ccccc1 | 2 | 11 | nt | 97 | nt | 0
CCC1CCCCN1Cc1c(O)ccc2c(=O)c(-c3ccccc3OC)coc12 (configuration not stated) | -1 | 2 | 4 | 102 | -4 | 45*
C=CCOC(=O)C(C#N)c1nc2ccccc2nc1N1CCN(Cc2ccccc2)CC1 (configuration not stated) | 1 | 4 | 84* | 108 | -84 | nt
Cc1ccc(-c2cc(C(=O)NCc3ccccn3)c3ccccc3n2)cc1C | 3 | 56* | 63 | 96 | -63 | 2
CN(C)c1ccc(N2C(=O)CSC2=S)cc1 | -1 | 52* | nt | 89 | nt | 0
Cc1ccc(C(=O)C(c2ccccc2)N2Cc3ccccc3C2=N)cc1 (configuration not stated) | 4 | 65* | 26 | 96 | -26 | 0
Cc1nc(N2CCN(c3ccccc3)CC2)nc2c1C(=O)CC(c1ccccc1)C2 (configuration not stated) | 0 | 2 | 34 | 100 | -34 | 0
O=C(O)/C=C\C(=O)Nc1ccccc1C#Cc1ccccc1 | 2 | 22 | 4 | 102 | -4 | 2
SMILES | FXN GAA850 act | AHR activator | SR-BI DiI inh | ABCB6 inh MLPCN | SR-BI uptake up | HIF activator
O=C(NCCN1CCNC1=O)C1CCC(=O)N(CCc2ccccc2)C1 (configuration not stated) | 0 | -3 | -1 | 100 | 1 | -1
CCOC(=O)c1ccc(NCc2nc3ccccc3n2C)cc1 | 4 | 59* | -2 | 97 | 2 | 2
Cc1nc2sc(C(c3ccccc3)N3CC(C)OC(C)C3)c(O)n2n1 (configuration not stated) | 0 | 0 | -27 | 88 | 27 | 0
COc1ccccc1C(=O)Nc1ccc(Oc2nnc(-c3ccc(C)cc3)c3ccccc23)cc1 | 0 | -2 | 84* | 104 | -84 | 0
COc1ccc(N(CC(=O)NCc2cccs2)S(=O)(=O)c2ccc(C(C)=O)cc2)cc1 | 0 | nt | nt | 93 | nt | nt
S=C(c1ccc(-c2cccc(Cl)c2)o1)N1CCCCC1 | 8 | 13 | 9 | 86 | -9 | 3
COc1ccc2c3n([n+]([O-])c2c1)CCN=C3c1cc(Cl)c(N)c(Cl)c1 | 2 | 69* | 60 | 101 | -60 | nt
COc1ccc(NC(=O)CCc2nnc3ccc(N4CCC(C)CC4)nn23)cc1 | -2 | 0 | 4 | 98 | -4 | 1
CC(=O)Nc1nc(-c2ccc3c(c2)CCN3C(=O)C2CC2)c(C)s1 | 0 | -2 | 95* | 91 | -95 | 1
Cc1c(C(=O)N(C)C(C)c2ccccn2)oc2c(F)cccc12 (configuration not stated) | 2 | 54* | -3 | 94 | 3 | 2
COc1ccc(OC)c(CNC(=O)CCCc2cn(C)c3ccccc23)c1 | -1 | 71* | 17 | 103 | -17 | 0
CCCCON1C(=O)c2cccc3cccc(c23)C1=O | 4 | 56* | 27 | 99 | -27 | 0
COc1ccc(-c2nc3ccccc3[nH]2)cc1 | 0 | -4 | 10 | 97 | -10 | 0
CCOc1ccc2nc(NC(=O)CN3CCOCC3)sc2c1 | 3 | 15 | 4 | 92 | -4 | 2
Cn1ncc(Cl)c1C(=O)Nc1cc(C(F)(F)F)ccc1F | 2 | 78* | 1 | 98 | -1 | 0
O=C(/C=C/c1ccccc1)Nc1ccc(NC(=O)c2cccs2)cc1 | -3 | -2 | 33 | 95 | -33 | -1
O=C(Nc1ccc2c(c1)COC2=O)c1ccc(Cl)c(Cl)c1 | 5 | -10 | 72* | 99 | -72 | 4
CN(C)C(=S)NC(=S)Nc1ccc2ccccc2c1 | 17* | nt | 52 | 95 | -52 | nt
CCN(CC)S(=O)(=O)c1cc(C(=O)NC2=NCCS2)ccc1Cl | 0 | 10 | 74* | 92 | -74 | 2
CCc1cc2c(=O)n(-c3ccccc3)cnc2s1 | 5 | 2 | -27 | 104 | 27 | 2
Clc1ccc(-c2cn3c(n2)-c2ccccc2C3)cc1Cl | 4 | 62* | 49 | 94 | -49 | 0
O=C(Nc1cccc(NC(=O)c2cccc(F)c2)n1)c1cccc(F)c1 | 1 | 4 | 87* | 96 | -87 | 0
